Screens: PubChem, several laboratories
XBP1 UPR activ: activators of adaptive XBP1 UPR arm, primary screen, cell-based, CHO-XBP1 luciferase reporter, luminescence, uHTS. IRE1-XBP1 UPR activation; percent of tunicamycin response, DMSO as zero. activation, % at 20 µM. 330,000 tested, 0.33% active;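 active = versus positive control, 20 µM dose yields 30% or more activation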;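 also: 100% = tunicamycin at 10 µg/mL and 0% = DMSO only wells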
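Assay system: IRE1-XBP1 luciferase reporter CHO line. Input: 1000 cells/well. Buffer or medium: F12 with 10% serum. Doses: 20 µM, 1% DMSO. Times: overnight seeding at 37 °C, 6 h compound treatment at 37 °C. Technique: Steady-Glo luciferase glow luminescence, 10 min after reagent addition.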
PfM18AAP inh: PfM18AAP inhibitors, malaria aminopeptidase, primary screen, biochemical, QFRET, recombinant enzyme; M18 aspartyl aminopeptidase (Plasmodium falciparum 3D7); H-Glu-NHMec fluorogenic cleavage; inhibition, % at 7.35 µM; 290,000 tested, 1.2% active;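 active = inhibition above the campaign mean inhibition over all tested compounds plus 3 SD, cut at about 28% in these data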;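 also: 0% = plate median of test compound wells and 100% = 2 mM ZnCl2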
CHOP inh: inhibitors of CHOP promoter induction, primary screen, cell-based, unfolded protein response, luciferase reporter; AID 2732, 2010; 220,000 tested, 3.8% active; CHO-K1 CHOP-promoter luciferase, tunicamycin-induced, 15-18 h; inhibition, % at 10 µM;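 active = compounds that reduced the stress-induced luciferase reporter signal by more than about 70% of percent inhibition, limit read from the data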;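 also: 0% = tunicamycin plus vehicle and 100% = wells without tunicamycin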
HCV NS3 hel inh: inhibitors of HCV NS3 helicase, primary screen, biochemical, Cy5 molecular beacon fluorescence; NS3 helicase DNA unwinding; 290,000 tested, 0.56% active; inhibition, % at 10.9 µM;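 active = inhibition above the mean of all tested compounds plus 3 SD, set per campaign, cut at about 35% in these data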;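 also: 0% = DMSO wells and 100% = thioflavine S control wells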
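test system = hepatitis C virus NS3 helicase domain fragment enzyme | reagent = annealed dual-labelled DNA beacon duplex, ATP-started | times = 1 h at 25 °C | detection = Cy5 fluorescence, 0 and 60 min reads | read-out basis = percent inhibition from t60/t0 fluorescence ratio | control set = DMSO and thioflavine S | replication = one well per compound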
p97 ATPase inh: inhibitors of human p97 ATPase, primary screen, biochemical. recombinant p97 ATPase, Kinase-Glo ATP luminescence, 3 h. inhibition, % at 8 µM. 220,000 tested, 0.42% active. AID 1481, 2009; in the data active = inhibition above about 15%;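 also: 0% = DMSO vehicle and 100% = wells lacking enzyme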
Target sequence (P55072 whole entry, looked up): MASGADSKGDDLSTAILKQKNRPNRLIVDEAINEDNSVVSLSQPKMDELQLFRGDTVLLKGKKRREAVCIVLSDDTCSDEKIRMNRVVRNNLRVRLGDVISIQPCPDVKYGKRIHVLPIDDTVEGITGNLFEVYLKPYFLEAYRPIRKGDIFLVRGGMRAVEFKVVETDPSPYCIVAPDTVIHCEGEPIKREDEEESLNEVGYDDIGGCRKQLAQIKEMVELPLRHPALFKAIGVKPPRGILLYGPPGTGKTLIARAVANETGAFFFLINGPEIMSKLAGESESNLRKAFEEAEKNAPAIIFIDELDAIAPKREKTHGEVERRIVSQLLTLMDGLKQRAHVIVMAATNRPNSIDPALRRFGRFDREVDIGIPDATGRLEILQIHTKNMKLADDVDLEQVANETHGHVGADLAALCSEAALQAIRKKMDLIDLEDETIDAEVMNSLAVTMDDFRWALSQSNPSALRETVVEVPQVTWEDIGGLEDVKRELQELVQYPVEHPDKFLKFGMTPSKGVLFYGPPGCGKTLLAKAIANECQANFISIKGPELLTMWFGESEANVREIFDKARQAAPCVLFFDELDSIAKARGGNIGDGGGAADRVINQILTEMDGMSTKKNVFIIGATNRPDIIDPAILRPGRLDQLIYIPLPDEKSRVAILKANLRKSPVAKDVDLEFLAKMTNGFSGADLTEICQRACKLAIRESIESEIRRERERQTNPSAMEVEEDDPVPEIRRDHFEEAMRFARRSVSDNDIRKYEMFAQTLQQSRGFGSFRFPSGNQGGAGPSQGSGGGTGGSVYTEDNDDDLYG
CHOP UPR activ: activators of apoptotic CHOP UPR arm, primary screen, cell-based, CHO-CHOP luciferase reporter, luminescence, uHTS; UPR activation; percent of tunicamycin response over DMSO baseline; activation, % at 10 µM; 330,000 tested, 0.34% active;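 active = at 10 µM dose, activation of 40% or more, normalized to positive control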;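 also: 100% = tunicamycin at 10 µg/mL and 0% = DMSO alone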
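System: CHO-CHOP luciferase reporter cell line | Buffer or medium: F12 medium containing 10% fetal bovine serum | Doses: One dose, 10 µM in 0.5% DMSO | Times: 6 h compound exposure at 37 °C after overnight seeding | Signal: Luciferase luminescence | Read-out: % activation vs tunicamycin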
Numbers without * were called inactive. The list is not random: actives were taken first. Their share in the collection is about 4.5%.

CC(C)(C)c1ccc(/C=N/Nc2ccc(C(=O)O)cc2)cc1 was read as XBP1 UPR activ -5, PfM18AAP inh -6, CHOP inh 83*, HCV NS3 hel inh 32, p97 ATPase inh -1 and CHOP UPR activ -9.
For COc1ccccc1-c1c(C)nn2c(N3CCCCCC3)cc(C)nc12 the results were XBP1 UPR activ -1, PfM18AAP inh 1, CHOP inh 90*, HCV NS3 hel inh -6, p97 ATPase inh -8 and CHOP UPR activ -3.
For Cn1cc2cc(NC(N)=S)ccc2n1 the results were XBP1 UPR activ -1, PfM18AAP inh -3, CHOP inh -1, HCV NS3 hel inh -12, p97 ATPase inh 1 and CHOP UPR activ 4.
`Cc1nnc(SCC(=O)Nc2cccc(Cl)c2)n1CC1CCCO1` (stereo unspecified) gave XBP1 UPR activ -4, PfM18AAP inh -2, HCV NS3 hel inh -2 and CHOP UPR activ -1.
For Cc1cc(S(=O)(=O)N2CCC3(CC2)OCCN3S(=O)(=O)c2cccs2)ccc1F the results were XBP1 UPR activ -3 and CHOP UPR activ 0.
For O=C(COC(=O)C12CC3CC(CC(C3)C1)C2)NC12CC3CC(CC(C3)C1)C2 the results were XBP1 UPR activ 2, PfM18AAP inh -8, CHOP inh 76*, HCV NS3 hel inh -5, p97 ATPase inh -4 and CHOP UPR activ -1.
For Cc1cccc(C)c1NC(=O)CSc1nc(C)c(CC(=O)c2ccc(Br)cc2)c(C)c1C#N the results were XBP1 UPR activ 23, PfM18AAP inh -4, CHOP inh 91*, HCV NS3 hel inh 4, p97 ATPase inh 1 and CHOP UPR activ 2.
For COc1cc(/C=C2\S/C(=N/S(=O)(=O)c3ccc(C)cc3)NC2=O)c([N+](=O)[O-])cc1OC the results were XBP1 UPR activ 0, PfM18AAP inh 17, CHOP inh 14, HCV NS3 hel inh 2, p97 ATPase inh -3 and CHOP UPR activ 2.
`CCOC(=O)C1=C(C)NC(=O)C(C#N)C1c1ccco1` (stereo unspecified) gave XBP1 UPR activ -1, PfM18AAP inh 4, CHOP inh 70*, HCV NS3 hel inh -2, p97 ATPase inh 4 and CHOP UPR activ -1.
`Nc1nc(Cl)nc2c1ncn2[C@@H]1O[C@H](COP(=O)(O)OP(=O)(O)OP(=O)(O)O)[C@H](O)C1O` (stereo partly specified) gave CHOP inh 3.
Cc1cccc(NC(=O)Cn2nc(-c3ccco3)ccc2=O)c1C was read as XBP1 UPR activ 0, PfM18AAP inh -28, HCV NS3 hel inh 18 and CHOP UPR activ 2.
COc1ccc(C2=NNC(c3cc(Cl)cc4c3OCOC4)C2)c(O)c1 (stereo unspecified) was read as XBP1 UPR activ 1, PfM18AAP inh -3, CHOP inh 2, HCV NS3 hel inh -3, p97 ATPase inh 3 and CHOP UPR activ -1.
CC(SC1=NCCS1)C(=O)Nc1nnc(-c2ccc(Cl)cc2)s1 (stereo unspecified) was read as XBP1 UPR activ -3, PfM18AAP inh 4, CHOP inh 87*, HCV NS3 hel inh 3, p97 ATPase inh -3 and CHOP UPR activ 10.
CCN1C(=O)C(CC(=O)Nc2ccc(F)cc2)N(CCCN2CCN(c3ccc(F)cc3)CC2)C1=S (stereo unspecified) was read as XBP1 UPR activ -2, PfM18AAP inh 1, CHOP inh 95*, HCV NS3 hel inh -87, p97 ATPase inh 3 and CHOP UPR activ -2.
Screening COc1cc(OC)cc(-c2n[nH]c(=S)n2-c2ccc3c(c2)OCO3)c1 returned XBP1 UPR activ 1, PfM18AAP inh 32*, CHOP inh -1, HCV NS3 hel inh 18, p97 ATPase inh -2 and CHOP UPR activ 2.
Screening O=C1CCCN1c1ccc(N2CCCC2=O)cc1 returned XBP1 UPR activ -2, PfM18AAP inh -3, HCV NS3 hel inh 9 and CHOP UPR activ 0.
For O=C(CCl)NN1C(=O)NC(c2ccccc2)(c2ccccc2)C1=O the results were XBP1 UPR activ 2, PfM18AAP inh -4, HCV NS3 hel inh -10 and CHOP UPR activ -1.
Screening Cn1c(=O)cc(SCC(=O)NCCC2=CCCCC2)c2cc(Cl)ccc21 returned XBP1 UPR activ -2, PfM18AAP inh -5, CHOP inh 93*, HCV NS3 hel inh -4, p97 ATPase inh 2 and CHOP UPR activ -1.
`COc1ccc(/C=N/n2c(=O)[nH]c3c([nH]c4ccc(Cl)cc43)c2=O)cc1CN1CCCCC1` gave XBP1 UPR activ -3, PfM18AAP inh -1, CHOP inh 19, HCV NS3 hel inh -7, p97 ATPase inh 6 and CHOP UPR activ 0.
Screening CC(C)OC(=O)c1cccnc1N1CCN(c2ccc(F)cc2)CC1 returned XBP1 UPR activ 3, PfM18AAP inh -7, CHOP inh 78*, HCV NS3 hel inh -5, p97 ATPase inh -3 and CHOP UPR activ -4.
For Cc1cccc(NC(=O)c2cc3n(n2)C(C(F)(F)F)CC(c2ccc4c(c2)OCO4)N3)c1 (stereo unspecified) the results were XBP1 UPR activ -3, PfM18AAP inh -1, CHOP inh 71*, HCV NS3 hel inh 2, p97 ATPase inh 7 and CHOP UPR activ 2.
For O=C(N/N=C/c1cc(Br)c(O)c(Br)c1O)c1ccc2c(c1)OCCO2 the results were XBP1 UPR activ -2, PfM18AAP inh 25, HCV NS3 hel inh 16 and CHOP UPR activ 4.
For Cc1ccc(/C=N/NC(=S)N2CCOCC2)cc1 the results were XBP1 UPR activ 5, PfM18AAP inh 40*, CHOP inh -44, HCV NS3 hel inh 5, p97 ATPase inh -2 and CHOP UPR activ 15.
Screening Cc1cc(C)n(-c2ccc(C(=O)Nc3ccc(C)c(S(=O)(=O)N4CCOCC4)c3)cc2)n1 returned XBP1 UPR activ 3, PfM18AAP inh 0, CHOP inh 31, HCV NS3 hel inh 0, p97 ATPase inh -5 and CHOP UPR activ 0.
Screening C/C(=N\NC(=O)COc1cc(C)cc(C)c1)c1cccc(NC(=O)C2CCC2)c1 returned XBP1 UPR activ -3, PfM18AAP inh -15, HCV NS3 hel inh -7 and CHOP UPR activ 2.
Cc1cc(C)c2oc(-c3cccc(NC(=O)c4ccc(F)cc4)c3)nc2c1 was read as XBP1 UPR activ 2, PfM18AAP inh -2, CHOP inh 91*, HCV NS3 hel inh -6, p97 ATPase inh -4 and CHOP UPR activ -2.
